# Data published in article PMC8713577 (ACS infectious diseases, 2021).
# Where two headings read alike, the source gives them in different places.
# Legend:
# [1] = system: S. aureus strains in the United States; details: analysis conducted in 2011; cited from earlier work
# [2] = human, in vivo; cited from earlier work
# [3] = system: 29 clinical isolates of S. aureus; experiment: MIC against multidrug-resistant clinical isolates of S. aureus; type: cell-based, Staphylococcus aureus; details: 29 multidrug-resistant clinical isolates
# [4] = system: six clinical isolates of E. faecium (VRE); experiment: MIC against clinical isolates of E. faecium; type: cell-based, Enterococcus faecium; details: for activity against VRE clinical isolates: E. faecium clinical isolates with high levels of vancomycin resistance
# S. aureus (FA-32X-B) = experiment: Neutropenic thigh infection burden study, FA-resistant strain; type: in vivo, CD-1 mice; details: 50 mg/kg IP at 1, 2, 3 h postinfection, 8 h postinfection
# [5] = system: clinical isolates of S. aureus / staphylococci resistant to FA; details: cited from earlier work
# [6] = mouse, in vivo
# E. faecium ATCC 19434 = experiment: MIC against sensitive E. faecium; type: cell-based, Enterococcus faecium
# How it was run: (§1)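 Broth microdilution followed CLSI, in cation-adjusted Mueller-Hinton broth in round-bottom wells, run in biological triplicate. Reference strains came from ATCC.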
# S. aureus ATCC 29213 [7] = experiment: MIC, CLSI broth microdilution; type: cell-based, Staphylococcus aureus; details: for antibacterial activity relative to FA: S. aureus ATCC 29213, MIC; for MIC fold worse than FA: S. aureus ATCC 29213
# How it was run: as §1
# [8] = system: human foreskin fibroblast-1 cells (HFF-1); experiment: Cell viability, Alamar Blue, 72 h; type: cell-based
# How it was run: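 HFF-1 fibroblasts were grown in DMEM with 15% fetal bovine serum, 100 μg/mL penicillin and 100 μg/mL streptomycin at 37 °C under 5% CO2. Cells were harvested, seeded and left to adhere. They were exposed to compounds in DMSO (1% final) for 72 h, and viability was then read by Alamar Blue. Raptinal (20 μM) served as the dead control.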
# [9] = system: FA-resistant strains of S. aureus ATCC 29213; type: cell-based, Staphylococcus aureus
# [10] = Mouse maximum tolerated dose / tolerability
# S. aureus ATCC BAA-1721 = experiment: MIC against S. aureus strain harboring the fusC gene; type: cell-based, Staphylococcus aureus; details: S. aureus ATCC BAA-1721, fusC gene
# [11] = system: strains of S. aureus ATCC 29213 resistant to FA-CP; experiment: MIC against FA-CP-resistant mutant strains; type: cell-based, Staphylococcus aureus
# S. aureus = experiment: MIC shift in 50% human serum; type: cell-based, Staphylococcus aureus
# How it was run: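 The CLSI broth microdilution MIC in cation-adjusted Mueller-Hinton broth was repeated against S. aureus with 50% human serum (ultrafiltrate, 30K Dalton membrane-filtered, unspecified gender) in the medium. Testing was in biological triplicate.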
# S. aureus ATCC 29213 [12] = experiment: Resistance frequency, large inoculum method; type: cell-based, Staphylococcus aureus; details: 2, 4, 8, 16, 32X the MIC
smiles,measurement,setting,value
"CC(=O)O[C@H]1C[C@@]2(C)[C@@H](C[C@@H](O)[C@H]3[C@@]4(C)CC[C@@H](O)[C@@H](C)[C@@H]4CC[C@@]32C)/C1=C(\CCC=C(C)C)C(=O)O [FA, Fusidic acid, reference compound]",S. aureus strains susceptible to FA,[1],99.7%
same,Cmax,[2],greater than 130 μg/mL
same,half-life,[2],10 to 14 h
same,activity against clinical isolates of S. aureus,[3],no cross-resistance with vancomycin and retained potent activity
same,activity against VRE clinical isolates,[4],retained potent activity
same,bacterial burden in thigh,S. aureus (FA-32X-B),no efficacy
same,increase in MIC upon resistance,[5]; L461K mutation,> 2048 fold
same,MIC,[5]; S. aureus clinical strains with EF-G L461K mutation,> 256 µg/mL
same,MIC,"[5]; five S. aureus clinical isolates with EF-G V90I, H457Q, L461K, A655V",> 256 µg/mL
same,MIC range,[5]; staphylococcal clinical isolates that carry the fusC gene,2 to 64 µg/mL
same,MIC range,[5]; strains that possess the fusB gene,4 to 1024 µg/mL
same,"tolerability in mice, multiple doses",[6],well tolerated
same,MIC,"E. faecium ATCC 19434; Enterococcus faecium, ATCC19434",2 µg/mL
same,MIC,"S. aureus ATCC 29213 [7]; Staphylococcus aureus, ATCC29213",0.125 µg/mL
same,IC50,"[8]; Homo sapiens, HFF-1, 72 h",> 50 µM
CC(=O)OC1CC2(C)C(CC(O)C3C4(C)CCC(O)C(C)C4CCC32C)C1=C(CCC=C1CCCC1)C(=O)O (stereo not shown) [FA-CP],improvement in activity against FA-resistant strains relative to FA,[9]; 11 FA-resistant strains,2–8 fold
same,MIC,"[9]; FA-resistant strain FA-4X-A, EF-G T385N",2 µg/mL
same,MIC,"[9]; FA-resistant strain FA-4X-B, EF-G T385N",2 µg/mL
same,MIC,"[9]; FA-resistant strain FA-8X-A, EF-G T385N",2 µg/mL
same,MIC,"[9]; FA-resistant strain FA-8X-B, EF-G R464L",8 µg/mL
same,MIC,"[9]; FA-resistant strain FA-16X-A, EF-G H457Y",64 µg/mL
same,MIC,"[9]; FA-resistant strain FA-32X-A, EF-G F88L",128 µg/mL
same,MIC,"[9]; FA-resistant strain FA-32X-B, EF-G P406L",4 µg/mL
same,MIC,"[9]; FA-resistant strain FA-32X-C, EF-G H457L",128 µg/mL
same,MIC,"[9]; FA-resistant strain FA-32X-D, EF-G T436I",2 µg/mL
same,MIC,"[9]; FA-resistant strain FA-32X-E, EF-G H457N",128 µg/mL
same,MIC,"[9]; FA-resistant strain FA-32X-F, EF-G D434N",32 µg/mL
same,activity against clinical isolates of S. aureus,[3],no cross-resistance with vancomycin and retained potent activity
same,activity against VRE clinical isolates,[4],retained potent activity
same,bacterial burden in thigh,S. aureus (FA-32X-B),reductions in bacterial burden
same,"tolerability in mice, multiple doses","[10]; 50 mg/kg, intraperitoneal injection, once-a-day for 4 days",well tolerated
same,"tolerability in mice, single dose","[10]; single dose of 50 mg/kg, IP",well tolerated
same,MIC,E. faecium ATCC 19434; sensitive strain E. faecium ATCC 19434,2 µg/mL
same,MIC,S. aureus ATCC BAA-1721,8 µg/mL
same,MIC,"S. aureus ATCC 29213 [7]; S. aureus ATCC 29213, CLSI",0.125 µg/mL
same,antibacterial activity relative to FA,S. aureus ATCC 29213 [7],equipotent activity to FA
same,fold increase in MIC from wild-type (WT) S. aureus,[11]; highest MIC of colonies generated from FA-CP,512 fold
same,highest MIC observed for colonies generated from FA-CP,[11]; resistance mutants generated at 32X the MIC,64 µg/mL
same,MIC for FA-CP,"[11]; strain FA-CP-32X-1, EF-G H457Y",32 µg/mL
same,MIC for FA-CP,"[11]; strain FA-CP-32X-2, EF-G H457Y",64 µg/mL
same,MIC for FA-CP,"[11]; strain FA-CP-32X-3, EF-G H457Y",64 µg/mL
same,MIC for FA-CP,"[11]; strain FA-CP-32X-4, EF-G H457Y",32 µg/mL
same,MIC for FA-CP,"[11]; strain FA-CP-32X-5, EF-G H457Y",64 µg/mL
same,MIC for FA-CP,"[11]; strain FA-CP-32X-6, EF-G H457Y",64 µg/mL
same,MIC for FA-CP,"[11]; strain FA-CP-32X-7, EF-G H457Y",64 µg/mL
same,MIC for FA-CP,"[11]; strain FA-CP-32X-8, EF-G H457Y",64 µg/mL
same,MIC for FA-CP,"[11]; strain FA-CP-32X-9, EF-G H457Y",32 µg/mL
same,MIC for FA-CP,"[11]; strain FA-CP-32X-10, EF-G D434N",32 µg/mL
same,MIC for FA-CP,"[11]; strain FA-CP-32X-11, EF-G H457Y",32 µg/mL
same,MIC for FA-CP,"[11]; strain FA-CP-32X-12, EF-G D434N",32 µg/mL
same,MIC for FA-CP,"[11]; strain FA-CP-32X-13, EF-G H457Y",64 µg/mL
same,MIC for FA-CP,"[11]; strain FA-CP-32X-14, EF-G H457Y",32 µg/mL
same,MIC for FA-CP,"[11]; strain FA-CP-32X-15, EF-G H457Y",64 µg/mL
same,MIC for FA-CP,"[11]; strain FA-CP-32X-16, EF-G F88L",64 µg/mL
same,MIC for FA-CP,"[11]; strain FA-CP-32X-17, EF-G F88L",64 µg/mL
same,MIC for FA-CP,"[11]; strain FA-CP-32X-18, EF-G H457Y",64 µg/mL
same,MIC for FA-CP,"[11]; strain FA-CP-32X-19, EF-G H457Y",32 µg/mL
same,MIC for FA-CP,"[11]; strain FA-CP-32X-20, EF-G H457Y",32 µg/mL
same,shift in MIC in 50% human serum compared to FA,S. aureus,very similar
same,IC50,"[8]; HFF-1 cells, 72 h",> 50 µM
same,resistance frequency relative to FA,S. aureus ATCC 29213 [12],modest improvement in resistance frequency at 2 and 32X the MIC
CC(=O)OC1CC2(C)C(CC(O)C3C4(C)CCC(=O)C(C)C4CCC32C)C1=C(CCC=C(C)C)C(=O)O (stereo not shown) [compound 5],MIC fold worse than FA,S. aureus ATCC 29213 [7],4–8 fold
CC(=O)OC1CC2(C)C(CC(=O)C3C4(C)CCC(O)C(C)C4CCC32C)C1=C(CCC=C(C)C)C(=O)O (stereo not shown) [compound 10],MIC fold worse than FA,S. aureus ATCC 29213 [7],4–8 fold
CC(=O)OC1CC2(C)C(CC(O)C3C4(C)CCC(O)C(C)C4CCC32C)C1=C(CCC=C1CCCCC1)C(=O)O (stereo not shown) [compound 26],MIC,"S. aureus ATCC 29213 [7]; S. aureus ATCC 29213, CLSI",0.125 µg/mL
same,antibacterial activity relative to FA,S. aureus ATCC 29213 [7],equipotent activity to FA
same,shift in MIC in 50% human serum compared to FA,S. aureus,very similar
same,IC50,"[8]; HFF-1 cells, 72 h",> 50 µM
same,resistance frequency relative to FA,S. aureus ATCC 29213 [12],only displayed an improvement at 32X the MIC
CC(=O)O[C@H]1C[C@@]2(C)[C@@H](C[C@@H](O)[C@H]3[C@@]4(C)CC[C@@H](O)[C@@H](C)[C@@H]4CC[C@@]32C)/C1=C(\CCC=C1CCOCC1)C(=O)O [compound 27],MIC,"S. aureus ATCC 29213 [7]; S. aureus ATCC 29213, CLSI",0.125 µg/mL
same,antibacterial activity relative to FA,S. aureus ATCC 29213 [7],equipotent activity to FA
same,shift in MIC in 50% human serum compared to FA,S. aureus,very similar
same,IC50,"[8]; HFF-1 cells, 72 h",> 50 µM
same,resistance frequency relative to FA,S. aureus ATCC 29213 [12],worse resistance frequency relative to FA
CC(=O)OC1CC2(C)C(CC(O)C3C4(C)CCC(O)C(C)C4CCC32C)C1C(CCCC(C)C)C(=O)O (stereo not shown) [compound 28],antibacterial activity relative to FA,S. aureus ATCC 29213 [7],modest decreases in potency relative to FA
CC(=O)O[C@H]1C[C@@]2(C)[C@@H](C[C@@H](O)[C@H]3[C@@]4(C)CC[C@@H](O)[C@@H](C)[C@@H]4CC[C@@]32C)/C1=C(\CCC=C(C)C)C(=O)O [sodium fusidate],"tolerability in mice, single dose","[6]; ip, 50 mg/kg",well tolerated
CN[C@H](CC(C)C)C(=O)N[C@H]1C(=O)N[C@@H](CC(N)=O)C(=O)N[C@H]2C(=O)N[C@H]3C(=O)N[C@H](C(=O)N[C@H](C(=O)O)c4cc(O)cc(O)c4-c4cc3ccc4O)[C@H](O)c3ccc(c(Cl)c3)Oc3cc2cc(c3O[C@@H]2O[C@H](CO)[C@@H](O)[C@H](O)[C@H]2O[C@H]2C[C@](C)(N)[C@H](O)[C@H](C)O2)Oc2ccc(cc2Cl)[C@H]1O [vancomycin],MIC,[4],512 µg/mL
